We go through 7 compounds from paper PMC9064241 (RSC Advances, 2019).

The EC50 is the concentration needed to bring the measured effect to its halfway point. The IC50 is the concentration needed to halve the response being measured.

One assay has as its system FFA4. The note with it: read-out: EC50 as natural FFA4 agonist; literature retrieval; cited from earlier work.
The target of assay [1] is T1, human FFA4 (Homo sapiens, UniProt Q5NUL3).
T1 sequence (Q5NUL3 1-361): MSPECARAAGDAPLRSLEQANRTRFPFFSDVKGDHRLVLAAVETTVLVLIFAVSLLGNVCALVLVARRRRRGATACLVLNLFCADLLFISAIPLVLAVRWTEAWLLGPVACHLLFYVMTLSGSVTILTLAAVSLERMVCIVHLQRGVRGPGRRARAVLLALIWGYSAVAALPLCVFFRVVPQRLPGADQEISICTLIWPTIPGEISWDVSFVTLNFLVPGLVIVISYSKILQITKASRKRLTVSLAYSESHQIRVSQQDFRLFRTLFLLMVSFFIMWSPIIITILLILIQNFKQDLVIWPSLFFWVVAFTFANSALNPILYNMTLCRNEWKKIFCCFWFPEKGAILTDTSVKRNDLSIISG
In words: DMR agonist assay in CHO-FFA4 cells. The format is cell-based. The note with it: for EC50: CHO-FFA4 cell, EC50, NPs-derived FFA4 agonists, DMR, CHO-FFA4 cells; for Selectivity between FFA4 and FFA1: comparison of DMR activity in CHO-FFA4 and CHO-FFA1 cells; for DMR response relative to the TUG891-induced response: screening of 140 natural compounds in CHO-FFA4 cells, of the TUG891-induced response (∼80 pm); for DMR response in CHO-FFA4 cells: 100 μM ALA, 12.5 μM GW9508, 10 μM TAK875 (Fig. 2A).

For assay [2], the target named is T2, human FFA1 (Homo sapiens, UniProt O14842). In words: DMR agonist assay in CHO-FFA1 cells. The format is cell-based. The note with it: for EC50: CHO-FFA1 cell, EC50, NPs-derived FFA4 agonists.
Assay [3] has as its target T1, human FFA4. In words: FLIPR calcium flux assay in CHO-FFA4 cells. The format is cell-based. The note with it: acetylshikonin 100 μM, TUG891 15 μM. For orientation: A change in cytosolic calcium serves as a functional read-out for many receptors and channels.
The subject of assay [4] is HT29 cells. In words: DMR agonist assay in HT29 cells. The format is cell-based, Human. The note with it: for EC50: Homo sapiens, HT-29, read-out: HT29 cell, EC50, NPs-derived FFA4 agonists, DMR, HT29 cells.
Assay [5] has as its target T1, human FFA4. In words: DMR desensitization assay in CHO-FFA4 cells. The format is cell-based.
In assay [6] the test system is HT29 cells. In words: DMR desensitization assay in HT29 cells. The note with it: Homo sapiens, HT-29, read-out: HT 29 cell Desensitization IC50. The format is cell-based.
The test system of another assay is CHO-K1 cells. In words: DMR agonist assay in parental CHO-K1 cells. The format is cell-based, Chinese hamster. In outline: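 Parental CHO-K1 cells were grown in Ham's F12K with 10% FBS, then seeded on biosensor microplates overnight to a confluent monolayer. Cells were washed twice and held 1–2 h in HBSS, 10 mM HEPES, pH 7.2, 0.1% BSA. After a 2 min baseline, the test compound, diluted in the same buffer, was added. Label-free DMR was recorded for 1 h.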

In assay [7] the target is T2, human FFA1. In words: DMR desensitization assay in CHO-FFA1 cells. The note with it: CHO-FFA1 cell Desensitization IC50, IC50 to desensitize the DMR of 1 μM GW9508 in CHO-FFA1 cells. The format is cell-based.

T2 sequence (O14842 whole entry): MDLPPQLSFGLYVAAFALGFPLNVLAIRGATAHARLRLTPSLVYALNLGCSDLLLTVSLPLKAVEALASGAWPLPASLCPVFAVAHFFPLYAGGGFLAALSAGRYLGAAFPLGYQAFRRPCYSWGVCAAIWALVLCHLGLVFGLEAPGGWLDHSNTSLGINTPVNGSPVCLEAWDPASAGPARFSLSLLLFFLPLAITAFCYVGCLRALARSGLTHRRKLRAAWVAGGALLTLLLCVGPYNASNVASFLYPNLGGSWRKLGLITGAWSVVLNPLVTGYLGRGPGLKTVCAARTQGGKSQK

For `CC(C)=CCC/C(C)=C/CC/C(C)=C/Cc1c(O)cc(C)c(C(=O)O)c1O` [grifolic acid], in the assay with FFA4, the EC50 was more than 30 µM.

Consider `CC(=O)O[C@H](CC=C(C)C)C1=CC(=O)c2c(O)ccc(O)c2C1=O` [Acetylshikonin, acetylshikonin], for which, on human FFA4 [1], the EC50 turned out to be 10.2 ± 2.95 µM; the “Selectivity between FFA4 and FFA1” value was “non-selective”; the “DMR response relative to the TUG891-induced response” value was “greater than 30%”. For the same compound, the EC50 at human FFA1 [2] is 6.17 ± 2.81 µM. The “Ca2+ response in CHO-FFA4 cells” value on human FFA4 [3] is “produced a Ca^2+ response”. For the same compound, the EC50 in the assay with HT29 cells [4] worked out at 2.82 ± 0.39 µM.

As for `CCCCCCCCCCCCCC[C@@H](O)[C@@H](O)[C@@H](N)CO` [phytosphingosine], in the assay on FFA4, the EC50 is 33.4 µM.

On to `Cc1cc(O)c2c(c1)C(=O)c1cc(O)cc(O)c1C2=O` [Emodin, emodin], for which the EC50 at human FFA4 [1] was 38.2 ± 5.02 µM; on human FFA1 [2], more than 100 µM; in the assay with HT29 cells [4], approximately 39 µM. Besides, the “Selectivity between FFA4 and FFA1” value at human FFA4 [1] is “selectivity on FFA4”. In addition, the “DMR response relative to the TUG891-induced response” value on human FFA4 [1] is “greater than 30%”.

For `Cc1cc(OCCCS(C)(=O)=O)cc(C)c1-c1cccc(COc2ccc3c(c2)OC[C@H]3CC(=O)O)c1` [TAK875], the “DMR response in CHO-FFA4 cells” value at human FFA4 [1] is “did not induce any response”. The IC50 on human FFA4 [5] and in the assay on HT29 cells [6] was more than 20 µM in each case. The “DMR response in parental CHO-K1 cells” value with CHO-K1 cells was “negligible DMR response”. The “DMR response in HT29 cells” value in the assay with HT29 cells [4] (TAK875 at 10 μM, MEDICA16) is “did not induce an observable signal”.

Consider `O=C(O)CCc1ccc(NCc2cccc(Oc3ccccc3)c2)cc1` [GW9508], for which, on human FFA4 [1], the “DMR response in CHO-FFA4 cells” value was “minor response”. In addition, at human FFA1 [2], the “Agonist efficacy in CHO-FFA1 cells compared with ALA” value is recorded as “partial agonism”. For the same compound, the IC50 was 0.14 ± 0.01 µM on human FFA1 [7] and 12 ± 2.12 µM in the assay with HT29 cells [6]. Besides, in the assay with CHO-K1 cells, the “DMR response in parental CHO-K1 cells” value is listed as “negligible DMR response”.

Turning to `Cc1ccc(-c2ccc(F)cc2COc2ccc(CCC(=O)O)cc2)cc1` [TUG891], the IC50 with HT29 cells [6] came to 0.48 ± 0.12 µM. In addition, in the assay on CHO-K1 cells, the “DMR response in parental CHO-K1 cells” value is recorded as “neither GSK137647A (Fig. 2F) nor TUG891 (data not shown) produced detectable DMR events”.
